Experimental data taken from ChEMBL document CHEMBL1681705, “Optimisation of ITK inhibitors through successive iterative design cycles” (Bioorg Med Chem Lett, 2011).

Columns and labels:
[1] = target: T1, Dual specificity mitogen-activated protein kinase kinase 7 (Homo sapiens) (UniProt O14733); assay: Inhibition of MKK7beta at 1 uM
T1 sequence (whole entry): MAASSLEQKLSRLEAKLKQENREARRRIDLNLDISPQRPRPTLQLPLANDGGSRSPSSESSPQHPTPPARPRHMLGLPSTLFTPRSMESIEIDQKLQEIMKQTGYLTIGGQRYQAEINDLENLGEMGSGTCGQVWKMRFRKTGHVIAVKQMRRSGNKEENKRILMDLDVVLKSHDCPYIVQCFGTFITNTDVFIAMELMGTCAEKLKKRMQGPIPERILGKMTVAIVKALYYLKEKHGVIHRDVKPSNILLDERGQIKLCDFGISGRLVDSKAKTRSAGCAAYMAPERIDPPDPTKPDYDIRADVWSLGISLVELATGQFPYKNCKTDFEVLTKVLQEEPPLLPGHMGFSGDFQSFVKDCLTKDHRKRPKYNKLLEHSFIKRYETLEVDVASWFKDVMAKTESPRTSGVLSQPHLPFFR
Outline: (§1)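 Single-point screen within a 108-kinase selectivity panel. Each kinase was tested with inhibitor at 0.1 and 1.0 micromolar, and activity was recorded as percent inhibition.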

[2] = target: Platelet-derived growth factor receptor beta (Homo sapiens) (UniProt P09619); assay: Inhibition of PDGFRbeta at 1 uM; outline: as §1
[3] = target: Mitogen-activated protein kinase 11 (Homo sapiens) (UniProt Q15759); assay: Inhibition of SAPK2b at 1 uM
[4] = target: Mitogen-activated protein kinase 9 (Homo sapiens) (UniProt P45984); assay: Inhibition of JNK2a2 at 1 uM; conditions: values are per cent of control
[5] = target: Tyrosine-protein kinase ABL1 (Homo sapiens) (UniProt P00519); assay: Inhibition of Abl at 1 uM; values are per cent of control
[6] = target: Macrophage colony-stimulating factor 1 receptor (Homo sapiens) (UniProt P07333); assay: Inhibition of Fms at 0.1 uM; values are per cent of control
[7] = target: Tyrosine-protein kinase Lyn (Homo sapiens) (UniProt P07948); assay: Inhibition of Lyn at 0.1 uM; values are per cent of control
[8] = target: Proto-oncogene tyrosine-protein kinase receptor Ret (Homo sapiens) (UniProt P07949); assay: Inhibition of Ret at 0.1 uM; values are per cent of control
[9] = target: T2, Ephrin type-A receptor 3 (Homo sapiens) (UniProt P29320); assay: Inhibition of EphA3 at 0.1 uM; values are per cent of control
T2 sequence (whole entry): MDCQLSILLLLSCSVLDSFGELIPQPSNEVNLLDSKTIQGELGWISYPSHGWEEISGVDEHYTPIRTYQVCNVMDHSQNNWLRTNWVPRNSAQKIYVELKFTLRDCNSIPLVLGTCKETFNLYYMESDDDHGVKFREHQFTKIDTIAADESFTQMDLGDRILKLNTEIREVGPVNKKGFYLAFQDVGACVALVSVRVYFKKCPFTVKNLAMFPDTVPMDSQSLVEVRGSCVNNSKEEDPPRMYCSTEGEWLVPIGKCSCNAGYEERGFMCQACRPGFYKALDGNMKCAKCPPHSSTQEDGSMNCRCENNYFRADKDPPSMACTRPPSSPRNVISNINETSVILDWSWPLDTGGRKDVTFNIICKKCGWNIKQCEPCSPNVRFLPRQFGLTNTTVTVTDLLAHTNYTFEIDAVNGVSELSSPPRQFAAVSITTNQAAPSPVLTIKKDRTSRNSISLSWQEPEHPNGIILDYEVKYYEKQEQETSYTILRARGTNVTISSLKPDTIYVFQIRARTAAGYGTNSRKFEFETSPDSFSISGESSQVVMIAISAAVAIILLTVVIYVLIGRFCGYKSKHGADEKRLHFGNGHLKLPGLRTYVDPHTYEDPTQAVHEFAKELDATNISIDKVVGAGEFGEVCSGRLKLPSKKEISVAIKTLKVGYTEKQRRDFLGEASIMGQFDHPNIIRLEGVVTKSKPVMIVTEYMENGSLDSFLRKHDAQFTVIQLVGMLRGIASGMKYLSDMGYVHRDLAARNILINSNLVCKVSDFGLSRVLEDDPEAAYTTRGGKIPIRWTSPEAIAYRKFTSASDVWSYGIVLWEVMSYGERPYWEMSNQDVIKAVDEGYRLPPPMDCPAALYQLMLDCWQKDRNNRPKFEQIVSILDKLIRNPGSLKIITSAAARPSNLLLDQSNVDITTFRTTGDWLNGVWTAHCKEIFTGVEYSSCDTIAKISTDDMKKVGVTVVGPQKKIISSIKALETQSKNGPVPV

[10] = target: Fibroblast growth factor receptor 2 (Homo sapiens) (UniProt P21802); assay: Inhibition of FGFR2 at 0.1 uM; values are per cent of control
[11] = target: RAC-beta serine/threonine-protein kinase (Homo sapiens) (UniProt P31751); assay: Inhibition of PKBbeta at 0.1 uM; values are per cent of control
Chain of RAC-beta serine/threonine-protein kinase (Homo sapiens) (P31751 whole entry): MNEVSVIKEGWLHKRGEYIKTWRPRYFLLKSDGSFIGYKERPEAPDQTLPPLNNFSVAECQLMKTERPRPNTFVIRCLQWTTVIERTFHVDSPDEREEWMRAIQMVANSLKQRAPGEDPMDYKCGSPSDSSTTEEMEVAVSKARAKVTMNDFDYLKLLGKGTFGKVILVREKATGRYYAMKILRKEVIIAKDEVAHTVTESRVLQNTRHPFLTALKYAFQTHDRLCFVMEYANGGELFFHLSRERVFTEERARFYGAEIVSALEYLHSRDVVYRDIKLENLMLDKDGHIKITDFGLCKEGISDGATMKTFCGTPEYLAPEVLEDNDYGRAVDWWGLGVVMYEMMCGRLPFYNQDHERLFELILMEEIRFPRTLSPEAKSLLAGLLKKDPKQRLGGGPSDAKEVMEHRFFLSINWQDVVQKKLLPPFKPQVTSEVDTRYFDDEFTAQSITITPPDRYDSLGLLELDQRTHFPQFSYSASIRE

Chain of Mitogen-activated protein kinase 9 (Homo sapiens) (P45984 whole entry, looked up): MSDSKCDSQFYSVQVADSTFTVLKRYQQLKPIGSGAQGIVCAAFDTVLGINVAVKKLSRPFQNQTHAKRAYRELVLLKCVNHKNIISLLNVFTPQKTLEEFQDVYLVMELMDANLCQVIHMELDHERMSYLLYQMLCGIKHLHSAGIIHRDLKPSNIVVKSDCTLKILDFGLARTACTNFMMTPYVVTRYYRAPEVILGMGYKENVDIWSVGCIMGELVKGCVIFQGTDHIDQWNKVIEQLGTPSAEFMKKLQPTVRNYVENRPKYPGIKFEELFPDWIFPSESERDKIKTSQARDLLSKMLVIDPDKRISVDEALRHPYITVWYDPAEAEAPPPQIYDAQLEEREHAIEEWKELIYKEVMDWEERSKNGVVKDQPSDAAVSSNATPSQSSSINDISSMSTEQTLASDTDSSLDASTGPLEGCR
Chain of Macrophage colony-stimulating factor 1 receptor (Homo sapiens) (P07333 whole entry): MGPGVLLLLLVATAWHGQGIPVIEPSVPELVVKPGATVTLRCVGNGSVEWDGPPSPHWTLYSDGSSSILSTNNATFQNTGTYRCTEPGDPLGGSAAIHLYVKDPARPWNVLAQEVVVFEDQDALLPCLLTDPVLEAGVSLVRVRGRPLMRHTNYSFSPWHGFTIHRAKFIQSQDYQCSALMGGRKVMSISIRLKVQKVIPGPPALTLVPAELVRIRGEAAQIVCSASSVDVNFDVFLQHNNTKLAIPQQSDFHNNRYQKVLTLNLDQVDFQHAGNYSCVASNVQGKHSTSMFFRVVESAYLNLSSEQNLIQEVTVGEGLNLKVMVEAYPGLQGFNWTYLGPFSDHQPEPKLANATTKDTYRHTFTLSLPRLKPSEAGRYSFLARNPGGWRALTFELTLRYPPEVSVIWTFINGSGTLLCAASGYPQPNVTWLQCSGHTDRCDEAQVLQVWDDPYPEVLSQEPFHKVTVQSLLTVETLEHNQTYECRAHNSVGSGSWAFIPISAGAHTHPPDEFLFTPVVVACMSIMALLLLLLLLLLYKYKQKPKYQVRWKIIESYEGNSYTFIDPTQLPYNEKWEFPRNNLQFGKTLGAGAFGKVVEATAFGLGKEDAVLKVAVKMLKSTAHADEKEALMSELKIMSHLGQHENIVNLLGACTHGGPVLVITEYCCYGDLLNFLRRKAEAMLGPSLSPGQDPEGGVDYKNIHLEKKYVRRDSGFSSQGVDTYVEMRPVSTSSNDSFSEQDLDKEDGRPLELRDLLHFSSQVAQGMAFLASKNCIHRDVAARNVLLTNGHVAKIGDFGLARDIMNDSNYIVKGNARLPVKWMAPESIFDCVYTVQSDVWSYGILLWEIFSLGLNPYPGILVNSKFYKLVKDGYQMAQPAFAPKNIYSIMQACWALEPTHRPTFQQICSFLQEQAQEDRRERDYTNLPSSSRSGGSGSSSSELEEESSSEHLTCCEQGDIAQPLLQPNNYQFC
Chain of Platelet-derived growth factor receptor beta (Homo sapiens) (P09619 whole entry): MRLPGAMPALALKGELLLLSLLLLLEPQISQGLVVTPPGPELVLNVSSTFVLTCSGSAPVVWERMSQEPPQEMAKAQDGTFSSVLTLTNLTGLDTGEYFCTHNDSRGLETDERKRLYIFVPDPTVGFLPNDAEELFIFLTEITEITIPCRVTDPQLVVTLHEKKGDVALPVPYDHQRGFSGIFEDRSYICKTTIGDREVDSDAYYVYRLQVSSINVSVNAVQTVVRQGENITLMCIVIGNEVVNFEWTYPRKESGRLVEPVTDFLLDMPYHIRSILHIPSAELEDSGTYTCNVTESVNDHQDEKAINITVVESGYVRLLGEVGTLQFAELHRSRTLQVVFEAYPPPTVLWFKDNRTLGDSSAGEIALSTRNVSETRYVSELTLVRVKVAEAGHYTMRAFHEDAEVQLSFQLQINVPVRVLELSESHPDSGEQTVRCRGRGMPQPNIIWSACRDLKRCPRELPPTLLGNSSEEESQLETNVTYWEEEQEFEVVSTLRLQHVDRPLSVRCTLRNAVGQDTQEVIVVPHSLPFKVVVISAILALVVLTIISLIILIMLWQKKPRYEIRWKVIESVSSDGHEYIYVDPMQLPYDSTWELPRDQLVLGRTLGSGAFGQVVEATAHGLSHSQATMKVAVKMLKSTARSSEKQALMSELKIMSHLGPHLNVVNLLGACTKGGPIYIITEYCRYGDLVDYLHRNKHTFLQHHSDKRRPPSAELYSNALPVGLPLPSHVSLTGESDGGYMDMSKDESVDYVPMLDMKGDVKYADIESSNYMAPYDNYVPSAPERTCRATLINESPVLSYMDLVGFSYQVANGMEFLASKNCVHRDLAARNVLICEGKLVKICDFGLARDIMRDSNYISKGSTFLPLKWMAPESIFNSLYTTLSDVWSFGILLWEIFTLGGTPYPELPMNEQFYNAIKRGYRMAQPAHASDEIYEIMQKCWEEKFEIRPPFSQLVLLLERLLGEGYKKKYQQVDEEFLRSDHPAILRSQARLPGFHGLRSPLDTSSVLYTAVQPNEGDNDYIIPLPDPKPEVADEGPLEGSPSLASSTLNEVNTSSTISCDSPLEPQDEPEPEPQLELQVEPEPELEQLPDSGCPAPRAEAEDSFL
Chain of Mitogen-activated protein kinase 11 (Homo sapiens) (Q15759 whole entry): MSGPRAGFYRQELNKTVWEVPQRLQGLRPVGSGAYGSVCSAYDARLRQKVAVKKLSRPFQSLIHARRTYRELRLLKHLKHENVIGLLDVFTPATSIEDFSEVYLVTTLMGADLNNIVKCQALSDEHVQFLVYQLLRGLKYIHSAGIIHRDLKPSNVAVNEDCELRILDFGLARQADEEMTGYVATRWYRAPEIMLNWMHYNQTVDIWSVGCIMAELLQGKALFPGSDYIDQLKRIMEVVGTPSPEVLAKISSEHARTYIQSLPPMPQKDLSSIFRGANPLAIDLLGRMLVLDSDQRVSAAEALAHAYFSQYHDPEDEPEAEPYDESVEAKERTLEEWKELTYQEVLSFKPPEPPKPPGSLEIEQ
Chain of Proto-oncogene tyrosine-protein kinase receptor Ret (Homo sapiens) (P07949 whole entry): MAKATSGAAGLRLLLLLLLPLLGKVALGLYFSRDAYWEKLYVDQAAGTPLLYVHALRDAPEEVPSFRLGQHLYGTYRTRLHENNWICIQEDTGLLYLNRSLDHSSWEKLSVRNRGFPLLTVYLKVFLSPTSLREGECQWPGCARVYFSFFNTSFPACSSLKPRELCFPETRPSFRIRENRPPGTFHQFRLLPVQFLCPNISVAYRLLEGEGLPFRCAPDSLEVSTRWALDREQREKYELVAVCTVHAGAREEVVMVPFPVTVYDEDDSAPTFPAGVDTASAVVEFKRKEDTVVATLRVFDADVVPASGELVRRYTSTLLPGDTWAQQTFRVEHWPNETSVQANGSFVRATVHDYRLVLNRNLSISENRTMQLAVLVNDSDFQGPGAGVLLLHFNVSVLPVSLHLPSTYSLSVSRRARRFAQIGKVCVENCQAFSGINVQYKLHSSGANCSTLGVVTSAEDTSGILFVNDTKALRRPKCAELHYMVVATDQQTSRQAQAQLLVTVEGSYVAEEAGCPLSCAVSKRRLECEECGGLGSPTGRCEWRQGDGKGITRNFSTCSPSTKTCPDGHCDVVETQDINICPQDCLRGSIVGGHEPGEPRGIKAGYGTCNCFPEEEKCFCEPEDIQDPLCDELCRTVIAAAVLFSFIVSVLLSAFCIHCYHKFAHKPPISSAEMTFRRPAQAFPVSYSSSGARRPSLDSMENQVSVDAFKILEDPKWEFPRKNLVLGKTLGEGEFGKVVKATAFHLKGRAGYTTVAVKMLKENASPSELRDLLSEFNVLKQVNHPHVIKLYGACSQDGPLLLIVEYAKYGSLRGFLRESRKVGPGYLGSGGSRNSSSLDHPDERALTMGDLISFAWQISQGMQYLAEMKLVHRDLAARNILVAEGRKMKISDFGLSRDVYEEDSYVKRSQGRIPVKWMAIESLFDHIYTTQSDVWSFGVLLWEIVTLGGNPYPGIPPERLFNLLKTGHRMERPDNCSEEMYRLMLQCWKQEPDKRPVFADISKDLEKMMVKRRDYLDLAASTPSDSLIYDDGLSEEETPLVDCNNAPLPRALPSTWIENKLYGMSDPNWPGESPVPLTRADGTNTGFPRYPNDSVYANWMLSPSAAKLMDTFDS
Chain of Tyrosine-protein kinase Lyn (Homo sapiens) (P07948 2-512 limits assumed): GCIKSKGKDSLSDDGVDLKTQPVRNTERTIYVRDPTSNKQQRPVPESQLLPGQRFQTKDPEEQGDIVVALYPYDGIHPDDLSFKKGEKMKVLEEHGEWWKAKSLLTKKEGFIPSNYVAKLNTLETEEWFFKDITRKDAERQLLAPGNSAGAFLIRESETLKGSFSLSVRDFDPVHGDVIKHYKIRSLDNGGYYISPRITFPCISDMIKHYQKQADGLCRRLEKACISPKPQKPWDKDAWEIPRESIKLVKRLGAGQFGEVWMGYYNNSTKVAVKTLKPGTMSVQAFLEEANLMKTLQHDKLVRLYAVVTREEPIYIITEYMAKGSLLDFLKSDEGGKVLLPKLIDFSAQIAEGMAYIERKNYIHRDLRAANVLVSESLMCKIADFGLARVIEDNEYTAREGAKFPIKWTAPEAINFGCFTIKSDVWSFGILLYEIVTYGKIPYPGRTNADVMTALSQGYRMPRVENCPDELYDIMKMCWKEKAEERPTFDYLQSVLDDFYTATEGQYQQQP

| inhibition [1] [%] | inhibition [2] [%] | inhibition [3] [%] | residual activity [4] [%] | residual activity [5] [%] | residual activity [6] [%] | residual activity [7] [%] | residual activity [8] [%] | residual activity [9] [%] | residual activity [10] [%] | residual activity [11] [%] | SMILES |
| --- | --- | --- | --- | --- | --- | --- | --- | --- | --- | --- | --- |
| 95 | 42 | 86 | 88 | 0 | 60 | 15 | 0 | 81 | 51 | 103 | Cc1ccc2cc(-c3n[nH]c4ccc(NC5CCN(Cc6ccccc6)CC5)cc34)[nH]c2c1 |
| 52 | 34 | 91 | 87 | 0 | 57 | 1 | 8 | 89 | 8 | 107 | Cc1ccc2cc(-c3n[nH]c4ccc(NC5CCNC5)cc34)[nH]c2c1 (configuration not stated) |
